Columns and labels:
CXCR1 [1] = assay: CXCR1 surface expression on neutrophils, flow cytometry; assay type: cell-based, human
Method in brief: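 Human blood neutrophils were isolated by dextran sedimentation and Ficoll (>95% CD16+) and held at 5×10^6/mL in RPMI 1640 with 1% FBS. They were treated 3h with a dose series (test peptide 1–10 µM; chemokines 1, 5, 10, 50 nM) or with 5 µM for 0.5–3h. Cells were blocked in 10% human serum and stained with anti-CXCR1-APC/anti-CXCR2-FITC or anti-P2X7-FITC, plus anti-CD16. Read-out was flow cytometry GMFI.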

FPR2 = FPR2 surface expression on neutrophils; assay type: cell-based, human; conditions: LL-37; data not shown
CXCR2 [2] = assay: CXCR2 surface expression on monocytes; assay type: cell-based, human; conditions: Supporting information Fig. 2
neutrophils [3] = assay: Neutrophil migration, 24-well Transwell; assay type: cell-based, human; conditions: 1 h, 37°C, Fig. 6H
Method in brief: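 CFSE-labelled human neutrophils (5 µM, 5 min RT) at 5×10^6/mL in phenol-red-free RPMI 1640 with 1% FBS went in the Transwell upper chamber (3-µm pores). The lower chamber held test peptide (1 or 5 µM) or medium. Some cells were first preincubated 20 min with 10 µM CXCR2 antagonist. After 1 h at 37 °C, migrated cells were read at 495 nm against a standard curve. Quadruplicate; unpaired t-test.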

CXCR2 [4] = assay: Calcium mobilization in HEK293/CXCR2 cells; assay type: cell-based, human; conditions: Indo-1; Fig. 7A-B
Method in brief: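 They were washed in cold PBS, pelleted at 200 × g for 10 min at 4 °C, and resuspended in PBS with Ca/Mg. […] [Ca2+]i was read as the 405:485 nm ratio by flow cytometry, gating on living cells.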

CXCR1 [5] = assay: Calcium mobilization in HEK293/CXCR1 cells; assay type: cell-based, human; conditions: Indo-1; Fig. 7A-B
Method in brief: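 CXCR1-transfected HEK293 cells were loaded with 5 µM Indo-1-AM in 5 µM pluronic F-127/PBS for 30 min at RT. They were washed in cold PBS, spun at 200 × g for 10 min at 4 °C and suspended in PBS with calcium and magnesium. Stimulation followed baseline recording. Flow cytometric [Ca2+]i was read as the 405:485 nm emission ratio with 351 nm excitation. Three independent experiments.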

THP-1 cells [6] = assay: Calcium mobilization in THP-1 cells; assay type: cell-based; conditions: Fig. 7C
Method in brief: (§1)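 Peripheral blood monocytes (kit-isolated from PBMC, CD14-checked) or THP-1 cells at 10^7/mL were loaded with 5 µM Indo-1-AM for 7 min at 37 °C, then held 10 min at RT and washed in cold PBS. Cells were run at 2×10^6/mL in KRP (PBS, 1.5 mM CaCl2, 1.5 mM MgSO4). After baseline they got a first stimulus, then a second. Flow cytometry used 351 nm excitation and the 405:485 nm ratio, gating live cells. Three independent experiments.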

monocytes [7] = assay: Calcium mobilization in monocytes; assay type: cell-based, human
Method in brief: as §1

THP-1 cells [8] = assay: Migration of THP-1 cells, 24-well Transwell; assay type: cell-based; conditions: LL-37 5 µM, CXCL1 50 nM, WKYMVm 5 µM, ATP 50 µM, BzATP 50 µM; 2 h, 37°C; Fig. 7E
Method in brief: (§2)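 CFSE-labelled monocytes or THP-1 cells (5 µM, 5 min RT) at 2×10^6/mL in phenol-red-free RPMI 1640 with 1% FBS went in the Transwell upper chamber (3-µm pores). Stimuli in the lower chamber included CXCL1 50 nM, WKYMVm 5 µM and ATP/BzATP 50 µM. Cells were used with or without 20 min preincubation with 10 µM CXCR2 antagonist. Incubation at 37 °C lasted 90 min for monocytes and 2 h for THP-1. Lower-well cells were read at 495 nm against a standard curve, in quadruplicate.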

monocytes [9] = assay: Migration of monocytes, 24-well Transwell; assay type: cell-based, human; conditions: LL-37 5 µM, CXCL1 50 nM, WKYMVm 5 µM, ATP 50 µM, BzATP 50 µM; 90 min, 37°C; Fig. 7F
Method in brief: as §2

CXCR2 [10] = assay: Confocal analysis of CXCR2 internalization in neutrophils; assay type: cell-based, human; conditions: LL-37 5 µM or CXCL8 50 nM, 1 h, 37°C; Fig. 8
Method in brief: (§3)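 Neutrophils came from citrated donor blood by dextran sedimentation and Ficoll gradient. […] Cells were fixed in 2% paraformaldehyde, permeabilised with saponin and blocked with human serum. Anti-CXCR1 or anti-CXCR2 mAb (4°C), then Alexa 488 anti-mouse IgG, DAPI mount, confocal imaging; three independent experiments.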

CXCR1 [11] = assay: Confocal analysis of CXCR1 internalization in neutrophils; assay type: cell-based, human; conditions: LL-37 5 µM or CXCL8 50 nM, 1 h, 37°C; Fig. 8
Method in brief: as §3

[12] = system: CXCR2 transfected HEK293 cells; assay: Secondary necrosis of CXCR2 transfected HEK293 cells; assay type: cell-based; conditions: Supporting information Fig. 4
CXCR2 [13] = assay: Total CXCR2 protein in neutrophils, western blot; assay type: cell-based, human; conditions: LL-37 treated neutrophils, Supporting Information Fig. 6B
[14] = system: CXCR1 transfected HEK293 cells; assay: Secondary necrosis of CXCR1 transfected HEK293 cells; assay type: cell-based; conditions: Supporting information Fig. 4
CXCR2 [15] = conditions: LL-37 treated neutrophils; ref [15]; cited from earlier work
neutrophils [16] = conditions: cited from earlier work
neutrophils [17] = conditions: ref [15], cited from earlier work
neutrophils [18] = conditions: LL-37; ref [15]; cited from earlier work
immature dendritic cells = conditions: differentiated from monocytes; ref [9]; cited from earlier work
neutrophils [19] = conditions: ref [13]; cited from earlier work
macrophages = conditions: including chemokines and their receptors; ref [6]; cited from earlier work
mast cells = conditions: ref [3], [9], [10]; cited from earlier work

LL-37: ~4.5 kD active α-helical peptide, C-terminal domain of human cathelicidin hCAP18
CXCR1 surface expression, time course (CXCR1 [1]; LL-37 5 µM, 0.5-3h, Fig. 1C): not affected by LL-37 treatment
CXCR1 down-regulation at 10 µM (CXCR1 [1]; LL-37 10 µM, 3h): does not down-regulate CXCR1
FPR2 surface expression, time course (FPR2): remained unchanged
CXCR2 down-regulation on monocytes (CXCR2 [2]): down-regulate CXCR2
neutrophil migration at 1 µM (neutrophils [3]; LL-37 1 µM): not at 1 µM
neutrophil migration at 5 µM (neutrophils [3]; LL-37 5 µM, over background, p<0.05): induced neutrophil migration (over background)
calcium mobilization in CXCR2 transfected HEK293 cells (CXCR2 [4]): weak but similar patterns of calcium mobilization
calcium mobilization in CXCR1 transfected HEK293 cells (CXCR1 [5]): only CXCL8 gave a response
calcium signal in THP-1 cells (THP-1 cells [6]): robust calcium signal
return of Ca2+ response to baseline, THP-1 (THP-1 cells [6]; LL-37): returns to baseline for THP-1 cells
block of ATP induced calcium mobilization by LL-37 (THP-1 cells [6]; THP-1): able to partially block
return of Ca2+ response to baseline, monocytes (monocytes [7]; LL-37, Fig. 7D): returns to baseline for THP-1 cells, but not for neutrophils and monocytes
cross-block of ATP stimulated calcium mobilization in monocytes (monocytes [7]; LL-37 first, then ATP, Fig. 7D): neither ATP nor WKYMVm cross-block LL-37 stimulated calcium mobilization and vice versa
cross-block of WKYMVm stimulated calcium mobilization in monocytes (monocytes [7]; LL-37 first, then WKYMVm, Fig. 7D): neither ATP nor WKYMVm cross-block LL-37 stimulated calcium mobilization and vice versa
calcium mobilization in monocytes (monocytes [7]; LL-37 stimulated): stimulates calcium mobilization
stimulation of migration of THP-1 cells (THP-1 cells [8]): but not THP-1 cells
stimulation of migration of monocytes (monocytes [9]): able to stimulate migration in monocytes
CXCR2 translocation (internalization) (CXCR2 [10]): translocation of CXCR2 but not CXCR1 to the cytoplasmic granules
CXCR1 translocation (internalization) (CXCR1 [11]): translocation of CXCR2 but not CXCR1 to the cytoplasmic granules
generation of secondary necrotic cells, HEK293/CXCR2 [12]: generation of secondary necrotic cells
total CXCR2 protein level (CXCR2 [13]): no changes in total amounts
generation of secondary necrotic cells, HEK293/CXCR1 [14]: generation of secondary necrotic cells
down-regulation among 21 cell surface markers (CXCR2 [15]): only CXCR2 was specifically down-regulated
migration of neutrophils (neutrophils [16]; ref [3], [9], [10]): migration of human peripheral monocytes, neutrophils
neutrophil migration (literature) (neutrophils [16]; ref [9]): induces neutrophil migration
cytotoxicity (neutrophils [17]; LL-37 10 µM): general cytotoxicity is observed at this dosage
toxic effect on freshly isolated neutrophils (neutrophils [17]; annexin V negative): no toxic effect
ATP release (neutrophils [18]): induces ATP release from neutrophils
migration of immature dendritic cells (immature dendritic cells): but not immature dendritic cells
inhibition of spontaneous neutrophil apoptosis (neutrophils [19]): potent inhibitor of spontaneous neutrophil apoptosis
number of genes with stimulated expression by macrophages (macrophages): over 40 genes
migration of mast cells (mast cells): migration of human peripheral monocytes, neutrophils, CD4+ T cells, and mast cells

Source: publication PMC3076219 (European journal of immunology, 2009)
